Experimental data collected from several papers.
Each line is one published result; the experiments were not run side by side.

Structure (SMILES)	tested on	test	system	conditions	measurement	value
O=C(Nc1cccnn1)N1CCN([C@@H]2CCOc3cc(C(F)(F)F)ccc32)CC1			male Sprague-Dawley rat, brain	oral, 1 mg/kg, 4 h	concentration	438 ng/g
N#Cc1ccc(NC(=S)NN=Cc2ccccc2)cc1	CRFK	cell growth or viability, MTS			CC50	> 100 µg/mL
COC(=O)[C@H]1[C@@H](OC(=O)c2ccccc2)C[C@@H]2CC[C@H]1N2C			male Sprague-Dawley rat, plasma	intraperitoneal, 10 mg/kg, 1 h	concentration	310 ng/mL
COC(=O)C(NC(=O)c1cn(CCCCCF)c2ccccc12)C(C)(C)C (stereo not drawn)			male Sprague-Dawley rat, plasma	subcutaneous, 200 µg/kg	half-life	17.1 h
CN(C)[C@H]1C[C@@]23CC[C@@]4(O2)C(=CC[C@]2(C)C(c5ccc6ccncc6c5)=CC[C@H]24)C=C3[C@@H](O)[C@@H]1O	human PBMC	cell growth or viability, flow cytometry			CC50	100 µM
CC[C@@]1(O)C(=O)OCc2c1cc1n(c2=O)Cc2cc3ccccc3nc2-1	MDCK		Caco-2	100 µM, 105 min, pH 7.4	Papp B→A	10 ×10⁻⁶ cm/s
N#Cc1ccc(NC(=S)NN=Cc2ccc(F)cc2)cc1	CRFK	cell growth or viability, MTS			CC50	> 100 µg/mL
Cl.Cl.O=C(CCN1CCCCC1)c1ccc(-c2ccc(C(=O)CCN3CCCCC3)cc2)cc1			Sprague-Dawley rat, plasma	oral, 25 mg/kg	half-life	6.05 h
O=C(O)C(F)(F)C(F)(F)C(F)(F)C(F)(F)C(F)(F)C(F)(F)C(F)(F)F	Solute carrier family 22 member 6 (SLC22A6, Homo sapiens, UniProt Q4U2R8)	transporter uptake, substrate	HEK293	2.5 min, pH 7.4	Km	65.8 µM
